In brackets after ≈: the same amount, converted by molar mass. Activity calls are given as the source filed them. The calls are words filed in the database; no cut-off is given here.
Experiments:
[1] = Ratio of drug uptake in Wistar-Hannover rat unbound liver to plasma concentration at 10 mg/kg, po hydrochloride salt form of compound after 6 hrs by LC/MS-MS analysis; type: ADME, organism-based; details: liver and plasma
Method in brief: (§1)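 Male Wistar-Hannover rats (n = 2 or 3) dosed orally as a suspension in 0.5% methyl cellulose with 0.1% Tween 80. Plasma and liver sampled 6 h post-dose. Kp is total liver/plasma; Kpu,u uses unbound fractions from equilibrium dialysis of plasma and liver.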

[2] = Drug uptake in Wistar-Hannover rat liver at 10 mg/kg, po using hydrochloride salt form of compound after 6 hrs by LC/MS-MS analysis; type: ADME, organism-based; details: read-out: Drug uptake
Method in brief: (§2)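 Male Wistar-Hannover rats, n = 2 or 3, given an oral suspension in 0.5% methyl cellulose with 0.1% Tween 80; one compound was dosed as the HCl salt. Total plasma and liver concentrations were measured 6 h post-dose. Kp = liver/plasma total concentration. Kpu,u uses fu values from equilibrium dialysis.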

[3] = Ratio of drug uptake in Wistar-Hannover rat liver to plasma at 10 mg/kg, po hydrochloride salt form of compound after 6 hrs by LC/MS-MS analysis; type: ADME, organism-based; details: liver and plasma; method in brief: as §1
[4] = Drug uptake in Wistar-Hannover rat assessed as plasma concentration at 10 mg/kg, po hydrochloride salt form of compound after 6 hrs by LC/MS-MS analysis; type: ADME, organism-based; method in brief: as §2
[5] = Apparent permeability in MCDKII-LE cells at 2 uM incubated for 30 mins; type: ADME, cell-based, Canis lupus familiaris, MDCKII-LE; details: dog, MDCK
Method in brief: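 MDCK-LE (low-efflux) cell monolayers with a 30 min pre-incubation. Read-out is apparent passive permeability (Papp, 10^-6 cm/s).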

[6] = target: Acetyl-CoA carboxylase 2 (Homo sapiens, UniProt O00763); test: Inhibition of recombinant human ACC2 using acetyl coA as substrate incubated for 1 hr by transcreener fluorescence polarization assay
Acetyl-CoA carboxylase 2, sequence (O00763 whole entry): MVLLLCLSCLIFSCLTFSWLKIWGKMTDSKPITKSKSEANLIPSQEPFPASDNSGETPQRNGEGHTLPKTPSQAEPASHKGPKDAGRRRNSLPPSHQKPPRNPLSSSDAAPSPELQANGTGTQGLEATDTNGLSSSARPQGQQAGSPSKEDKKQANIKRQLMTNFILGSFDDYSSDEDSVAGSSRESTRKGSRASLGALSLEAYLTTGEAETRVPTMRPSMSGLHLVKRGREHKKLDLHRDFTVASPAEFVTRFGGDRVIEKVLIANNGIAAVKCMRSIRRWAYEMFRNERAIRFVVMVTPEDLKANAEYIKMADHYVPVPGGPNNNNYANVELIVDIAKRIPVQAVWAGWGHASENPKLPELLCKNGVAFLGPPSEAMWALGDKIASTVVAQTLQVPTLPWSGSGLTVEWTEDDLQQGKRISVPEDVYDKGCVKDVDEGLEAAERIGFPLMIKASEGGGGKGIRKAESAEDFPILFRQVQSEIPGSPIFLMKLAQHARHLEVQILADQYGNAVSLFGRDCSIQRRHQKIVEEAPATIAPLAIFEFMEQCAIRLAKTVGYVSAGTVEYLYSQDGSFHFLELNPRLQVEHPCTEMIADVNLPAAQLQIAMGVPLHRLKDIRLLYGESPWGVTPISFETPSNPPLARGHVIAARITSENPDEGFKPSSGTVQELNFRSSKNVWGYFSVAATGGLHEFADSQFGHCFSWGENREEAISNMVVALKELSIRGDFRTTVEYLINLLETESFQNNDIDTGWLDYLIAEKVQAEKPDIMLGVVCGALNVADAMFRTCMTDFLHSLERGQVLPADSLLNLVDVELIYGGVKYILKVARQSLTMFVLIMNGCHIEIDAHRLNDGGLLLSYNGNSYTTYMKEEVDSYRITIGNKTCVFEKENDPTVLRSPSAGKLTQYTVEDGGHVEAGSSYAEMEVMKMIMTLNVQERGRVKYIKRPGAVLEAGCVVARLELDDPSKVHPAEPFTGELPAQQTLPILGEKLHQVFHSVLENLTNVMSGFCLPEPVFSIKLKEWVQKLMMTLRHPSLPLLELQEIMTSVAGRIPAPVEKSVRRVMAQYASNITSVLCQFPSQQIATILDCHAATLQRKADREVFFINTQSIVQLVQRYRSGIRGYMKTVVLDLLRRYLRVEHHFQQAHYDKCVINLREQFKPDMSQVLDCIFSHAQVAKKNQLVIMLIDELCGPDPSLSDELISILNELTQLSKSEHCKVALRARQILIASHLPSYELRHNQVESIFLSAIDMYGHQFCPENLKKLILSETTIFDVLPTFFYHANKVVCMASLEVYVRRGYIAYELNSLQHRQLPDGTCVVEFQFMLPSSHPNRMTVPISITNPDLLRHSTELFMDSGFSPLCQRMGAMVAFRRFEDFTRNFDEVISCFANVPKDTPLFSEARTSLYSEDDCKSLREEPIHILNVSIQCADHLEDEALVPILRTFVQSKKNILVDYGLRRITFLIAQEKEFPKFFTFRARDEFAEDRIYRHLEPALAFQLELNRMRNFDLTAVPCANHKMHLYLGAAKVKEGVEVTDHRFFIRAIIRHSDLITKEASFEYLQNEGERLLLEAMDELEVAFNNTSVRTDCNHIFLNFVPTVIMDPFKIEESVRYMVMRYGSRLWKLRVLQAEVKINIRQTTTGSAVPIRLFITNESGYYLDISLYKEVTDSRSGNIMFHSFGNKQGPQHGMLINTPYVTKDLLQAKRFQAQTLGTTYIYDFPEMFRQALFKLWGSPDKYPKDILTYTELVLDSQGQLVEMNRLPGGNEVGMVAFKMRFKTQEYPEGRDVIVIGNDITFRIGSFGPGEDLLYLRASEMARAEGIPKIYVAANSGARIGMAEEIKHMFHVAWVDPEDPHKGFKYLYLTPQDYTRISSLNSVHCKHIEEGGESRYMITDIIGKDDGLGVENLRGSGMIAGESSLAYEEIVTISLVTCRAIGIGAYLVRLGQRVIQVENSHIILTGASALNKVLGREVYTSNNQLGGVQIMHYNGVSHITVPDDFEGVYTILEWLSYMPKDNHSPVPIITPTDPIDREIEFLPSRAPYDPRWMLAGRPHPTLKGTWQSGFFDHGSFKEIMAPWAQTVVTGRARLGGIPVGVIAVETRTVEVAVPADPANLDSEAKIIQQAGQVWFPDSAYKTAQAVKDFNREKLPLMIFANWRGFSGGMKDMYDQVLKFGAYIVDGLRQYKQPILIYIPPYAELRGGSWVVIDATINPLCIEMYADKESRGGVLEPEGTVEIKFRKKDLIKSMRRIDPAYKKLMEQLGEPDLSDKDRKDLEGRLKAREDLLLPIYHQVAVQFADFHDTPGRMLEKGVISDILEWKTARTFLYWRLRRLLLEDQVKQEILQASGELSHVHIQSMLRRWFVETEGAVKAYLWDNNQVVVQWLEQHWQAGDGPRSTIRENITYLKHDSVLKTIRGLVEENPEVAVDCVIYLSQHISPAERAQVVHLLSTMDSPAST
Method in brief: (§3)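 Recombinant human enzyme, Transcreener assay run per an earlier protocol. IC50 is the geometric mean of at least three replicates, also given as pIC50 ± SD.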

[7] = target: Acetyl-CoA carboxylase 1 (Homo sapiens, UniProt Q13085); test: Inhibition of recombinant human ACC1 using acetyl coA as substrate incubated for 1 hr by transcreener fluorescence polarization assay; method in brief: as §3
[8] = Thermodynamic solubility of the compound at pH 7.4 after 24 hrs; type: physicochemical; details: buffer, read-out: Therm_solubility
[9] = Thermodynamic solubility of the compound at pH 1.2 after 24 hrs; type: physicochemical; details: buffer, read-out: Therm_solubility
[10] = Thermodynamic solubility of the compound at pH 6.5 after 24 hrs; type: physicochemical; details: buffer, read-out: Therm_solubility
[11] = AUC (0 to 24 hrs) in Wistar-Hannover rat plasma at 1 mg/kg, iv and measured up to 24 hrs by LC/MS-MS analysis; type: ADME, organism-based; design: route intravenous, dose 1 mg/kg, time <=24
Method in brief: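 Male Wistar-Hannover rats (240–350 g) with jugular vein cannulas were given 1 mg/kg IV at 2 mL/kg. Vehicle, depending on compound, was 10% DMSO/90% of 20% sulfobutylether-β-cyclodextrin in water or 10% DMSO/30% PEG400/60% water. AUC0–24 came from plasma concentration–time data by the linear trapezoidal rule, averaged for n = 2. Lower detection limit was 1 ng/mL.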

[12] = Cmax in Wistar-Hannover rat plasma at 4 mg/kg, po and measured up to 24 hrs by LC/MS-MS analysis; type: ADME, organism-based; design: route oral, dose 4 mg/kg, time <=24
[13] = Half life in Wistar-Hannover rat plasma at 1 mg/kg, iv and measured up to 24 hrs by LC/MS-MS analysis; type: ADME, organism-based
Method in brief: (§4)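 Male Wistar-Hannover rats (240–350 g) with jugular vein cannulas, dosed 1 mg/kg IV (2 mL/kg) or PO. IV vehicle was 10% DMSO/90% of 20% sulfobutylether-β-cyclodextrin in water, or 10% DMSO/30% PEG400/60% water. Plasma was analysed by LC-MS/MS. Parameters come from plasma concentration–time data, n = 2: Cmax observed directly, AUC0-24 by the linear trapezoidal rule, CL = IV dose/AUC, Vss = dose/(AUC × elimination rate constant).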

[14] = Apparent volume of distribution at steady state in Wistar-Hannover rat plasma at 1 mg/kg, iv and measured up to 24 hrs by LC/MS-MS analysis; type: ADME, organism-based; details: read-out: Vdss(app); method in brief: as §4
[15] = Clearance in Wistar-Hannover rat plasma at 1 mg/kg, iv and measured up to 24 hrs by LC/MS-MS analysis; type: ADME, organism-based; method in brief: as §4
[16] = target: T1, OATP1B3 (Homo sapiens, UniProt Q9NPD5); test: Substrate activity at human OATP1B3 stably expressed in HEK293 cells assessed as ratio of total to passive cellular uptake at 1 to 3 uM incubated for 0.5 to 4 mins by LC/MS-MS analysis; type: ADME, cell-based; details: HEK293 cells stably expressing human OATP1B3, dose 1-3 µM, time 0.5-4 min
T1 sequence (Q9NPD5 whole entry): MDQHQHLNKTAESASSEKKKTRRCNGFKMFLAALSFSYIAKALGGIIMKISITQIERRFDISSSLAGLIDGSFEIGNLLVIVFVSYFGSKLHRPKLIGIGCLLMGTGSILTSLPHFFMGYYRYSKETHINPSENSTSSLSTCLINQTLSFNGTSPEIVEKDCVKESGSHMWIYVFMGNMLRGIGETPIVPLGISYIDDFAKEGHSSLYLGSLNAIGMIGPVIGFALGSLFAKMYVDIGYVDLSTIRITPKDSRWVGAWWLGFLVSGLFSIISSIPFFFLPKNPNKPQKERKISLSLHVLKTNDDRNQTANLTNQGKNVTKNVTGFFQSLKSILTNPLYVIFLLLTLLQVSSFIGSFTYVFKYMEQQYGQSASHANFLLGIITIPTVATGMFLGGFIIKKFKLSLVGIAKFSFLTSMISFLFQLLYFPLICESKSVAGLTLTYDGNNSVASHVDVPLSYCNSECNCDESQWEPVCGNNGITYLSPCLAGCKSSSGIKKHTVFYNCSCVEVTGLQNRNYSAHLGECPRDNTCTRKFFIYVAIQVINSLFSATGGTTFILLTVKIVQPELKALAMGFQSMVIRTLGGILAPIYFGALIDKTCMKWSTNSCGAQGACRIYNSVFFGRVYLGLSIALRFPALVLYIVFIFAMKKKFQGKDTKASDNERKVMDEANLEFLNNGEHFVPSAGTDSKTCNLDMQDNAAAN
Method in brief: (§5)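 Stably transfected HEK293 cells and wild-type parental cells, cultured to confluency in DMEM with 10% heat-inactivated FBS and 5 µg/mL blasticidin. Uptake at 1–3 µM in HBSS/20 mM HEPES pH 7.4, 37 °C, 0.5–4.0 min. Cells washed in ice-cold buffer, lysed in MeOH, quantified by LC-MS/MS and normalized to protein. Ratio is transfected/parental uptake; >2 denotes substrate.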

[17] = target: T2, OATP1B1 (Homo sapiens, UniProt Q9Y6L6); test: Substrate activity at human OATP1B1 stably expressed in HEK293 cells assessed as ratio of total to passive cellular uptake at 1 to 3 uM incubated for 0.5 to 4 mins by LC/MS-MS analysis; type: ADME, cell-based; details: HEK293 cells stably expressing human OATP1B1, dose 1-3 µM, time 0.5-4 min; method in brief: as §5
T2 sequence (Q9Y6L6 whole entry): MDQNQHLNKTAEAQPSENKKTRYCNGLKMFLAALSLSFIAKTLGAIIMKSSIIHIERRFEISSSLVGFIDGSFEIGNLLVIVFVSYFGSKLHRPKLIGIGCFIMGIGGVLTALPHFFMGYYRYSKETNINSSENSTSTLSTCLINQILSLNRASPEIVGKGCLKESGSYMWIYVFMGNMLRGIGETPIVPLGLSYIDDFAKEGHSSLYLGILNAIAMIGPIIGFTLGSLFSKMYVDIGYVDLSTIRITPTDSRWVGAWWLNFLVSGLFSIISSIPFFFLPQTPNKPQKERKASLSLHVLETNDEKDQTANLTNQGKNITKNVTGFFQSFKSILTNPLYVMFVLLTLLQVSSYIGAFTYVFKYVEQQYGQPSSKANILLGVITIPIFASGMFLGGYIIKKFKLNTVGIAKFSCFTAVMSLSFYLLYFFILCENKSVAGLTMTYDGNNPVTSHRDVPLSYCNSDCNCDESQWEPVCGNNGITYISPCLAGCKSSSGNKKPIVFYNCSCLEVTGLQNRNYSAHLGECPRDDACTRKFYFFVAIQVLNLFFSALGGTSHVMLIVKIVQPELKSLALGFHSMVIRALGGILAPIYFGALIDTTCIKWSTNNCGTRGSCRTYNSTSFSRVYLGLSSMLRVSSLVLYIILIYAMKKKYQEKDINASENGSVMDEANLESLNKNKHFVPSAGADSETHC

[18] = Metabolic intrinsic clearance in human hepatocytes assessed per million cells incubated for 2 hrs; type: ADME, cell-based, Hepatocyte; details: read-out: CLH
Method in brief: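 Cryopreserved human hepatocytes incubated for 2 h. In vitro half-lives scaled to intrinsic clearance, expressed per 10^6 cells.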

[19] = Octanol-water partition coefficient, logD of compound at pH 7.4 at 0.5 to 2 mg incubated for 1 hr by HPLC based shake-flask method; type: physicochemical; details: dose 0.5-2 mg
Method in brief: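 Shake-flask octanol/water partition at pH 7.4.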

[20] = Fraction unbound in rat liver by equilibrium dialysis method
[21] = species: Rattus norvegicus; test: Fraction unbound in rat plasma by equilibrium dialysis method
[22] = test system: Rattus norvegicus; test: Effect on triglyceride accumulation in Sprague-Dawley rat high fat dietary model at 10 mg/kg, po assessed as reduction in triglyceride level after 42 days by XPT clinical analyzer; type: functional, organism-based; details: time 42.0 day
Method in brief: (§6)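 High-fat-diet-fed Sprague-Dawley rats dosed orally for 42 days, with chow-fed and vehicle controls, n = 10 per group. Read-out is hepatic triglyceride, reported as mean ± SEM.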

[23] = test system: Rattus norvegicus; test: Effect on triglyceride accumulation in po dosed Sprague-Dawley rat high fat dietary model assessed as reduction in triglyceride level after 42 days by XPT clinical analyzer; type: functional, organism-based; details: time 42.0 day; method in brief: as §6
[24] = test system: Rattus norvegicus; test: Inhibition of DNL in po dosed Sprague-Dawley rat assessed as reduction in DNL level in liver pretreated with one hr followed by [14C]-acetate treatment and measured after 1 hr; type: functional, organism-based
Method in brief: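 Sprague-Dawley rats given single oral doses of 0.03–300 mg/kg in 0.5% methyl cellulose vehicle, n = 16 per dose. Read-out is incorporation of 14C-acetate into lipids in liver, bone marrow and lung, measured at 2 h post-dose relative to vehicle. Data are mean ± SEM. EC50 is reported with a 95% confidence interval.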

[25] = species: Homo sapiens; test: Inhibition of ACC (unknown origin) at 100 uM

SMILES | Papp at 0.5 h, 2 µM [5] [×10⁻⁶ cm/s] | IC50 [6] [nM] | IC50 [7] [nM] | logD at 1 h [19] | other results
CC(C)n1ncc2c1C(=O)CC1(CCN(C(=O)c3cc(-c4ccc(C(=O)O)cc4)nc(N(C)C)c3)CC1)C2.Cl |  |  |  |  | Kp uu at 6 h [1]: 79; concentration at 6 h [2]: 9920 ng/mL; Kp at 6 h [3]: 173; concentration at 6 h [4]: 57.4 ng/mL
CC(C)(C)n1cc2c(n1)C(=O)CC1(CCN(C(=O)c3ccc4[nH]nc(C(=O)O)c4c3)CC1)O2 | < 0.4 | 33 | 130 |  | 
CN(C)c1cc(C(=O)N2CCC3(CC2)CC(=O)c2nn(C(C)(C)C)cc2O3)cc(-c2ccc(C(=O)O)cc2)n1 | 0.5 | 9.4 | 17 | 0.8 | hepatocyte CLint [18]: 7.5 µL/min/1e6 cells
CC(C)(C)n1cc2c(n1)C(=O)CC1(CCN(C(=O)c3cccc(-c4ccc(C(=O)O)cc4)c3)CC1)O2 | 2.5 | 92 | 440 |  | 
CC(C)(C)n1cc2c(n1)C(=O)CC1(CCN(C(=O)c3cccc(-c4cccc(C(=O)O)c4)c3)CC1)O2 | 1.3 | 200 | 1500 |  | 
CC(C)(C)n1cc2c(n1)C(=O)CC1(CCN(C(=O)c3ccnc(-c4ccc(C(=O)O)cc4)c3)CC1)O2 |  | 190 | 1100 | -0.4 | 
COc1cc(C(=O)N2CCC3(CC2)CC(=O)c2c(cnn2C(C)C)C3)cc(-c2ccc(C(=O)O)cc2)n1 |  |  |  |  | Activity [22]: Active; Activity [23]: Dose-dependent effect; inhibition [24]: Dose-dependent effect; inhibition [25]: inactive

Second part, led by results:

Papp at 0.5 h, 2 µM [5] [×10⁻⁶ cm/s] | IC50 [6] [nM] | IC50 [7] [nM] | logD at 1 h [19] | SMILES | other results
0.5 | 1200 | 12000 |  | Cc1nc2cc(C(=O)N3CCC4(CC3)CC(=O)c3c(c(C(=O)O)nn3C(C)C)C4)ccc2[nH]1 | 
13 | 5.6 | 7.7 | 1.4 | CC(C)n1ncc2c1C(=O)CC1(CCN(C(=O)c3cc(-c4ccc(C(=O)O)cc4)nc(N(C)C)c3)CC1)C2 | solubility thermodynamic at 24 h [8]: 13 µM (≈ 6.7 µg/mL); solubility thermodynamic at 24 h [9]: 2 µM (≈ 1.03 µg/mL); solubility thermodynamic at 24 h [10]: 3 µM (≈ 1.55 µg/mL); AUC(0-t) [11]: 519 ng·h/mL; Cmax [12]: < 1 ng/mL; half-life [13]: 7.5 h; Vd [14]: 5.2 L/kg; clearance [15]: 31.3 mL/min/kg; uptake ratio at up to 3 µM [16]: 1.4; uptake ratio at up to 3 µM [17]: 2.1; hepatocyte CLint [18]: < 3 µL/min/1e6 cells; fraction unbound [20]: 0.026; fraction unbound [21]: 0.057

Source: ChEMBL document CHEMBL4665761, “Optimizing the Benefit/Risk of Acetyl-CoA Carboxylase Inhibitors through Liver Targeting” (J Med Chem, 2020)
